A selection: hits, their analogues and other compounds. The true share with any hit is near 1.6%.
PPC-1+TRAIL kill: compounds killing PPC-1 cancer cells with TRAIL present, primary screen, TRAIL potentiator project, ATPLite luminescence, uHTS | cell killing (% activity), % at 4 µM or 5 µM | 220,000 compounds, 0.41% hits | AID 1443, 2008 | PPC-1 cells + TRAIL, ATPLite viability luminescence;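 active = cell killing above 50% in the first pass at 4 µM, then a duplicate retest at 5 µM averaging 50% or more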
TRAIL sens C8: viability loss with TRAIL in NB7+C8 cells, primary screen, TRAIL sensitizer project, cell-based, ATPlite luminescence. inhibition (viability loss, TRAIL sensitization), % at 10 µM. 360,000 compounds, 1% hits;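 active = compounds causing at least 50% loss of cell viability in the single-dose screen, relative to plate controls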
FLuc act counter: FLuc activators, initial screening, artefact control for FLuc-dependent activation tests, biochemical, ATPlite luminescence; Luciferin 4-monooxygenase (Photinus pyralis), P08659; AID 1027, 2008; 200,000 tested, under 10 active; ATPlite luciferase biochemical, 10 min; 0 = ATP-free wells, 1 = DMSO control; activation factor at 10 µM;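 active = luciferase activation factor, scaled between plate controls, of at least 2 with compound at 10 µM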
Target sequence (P08659 whole entry, looked up): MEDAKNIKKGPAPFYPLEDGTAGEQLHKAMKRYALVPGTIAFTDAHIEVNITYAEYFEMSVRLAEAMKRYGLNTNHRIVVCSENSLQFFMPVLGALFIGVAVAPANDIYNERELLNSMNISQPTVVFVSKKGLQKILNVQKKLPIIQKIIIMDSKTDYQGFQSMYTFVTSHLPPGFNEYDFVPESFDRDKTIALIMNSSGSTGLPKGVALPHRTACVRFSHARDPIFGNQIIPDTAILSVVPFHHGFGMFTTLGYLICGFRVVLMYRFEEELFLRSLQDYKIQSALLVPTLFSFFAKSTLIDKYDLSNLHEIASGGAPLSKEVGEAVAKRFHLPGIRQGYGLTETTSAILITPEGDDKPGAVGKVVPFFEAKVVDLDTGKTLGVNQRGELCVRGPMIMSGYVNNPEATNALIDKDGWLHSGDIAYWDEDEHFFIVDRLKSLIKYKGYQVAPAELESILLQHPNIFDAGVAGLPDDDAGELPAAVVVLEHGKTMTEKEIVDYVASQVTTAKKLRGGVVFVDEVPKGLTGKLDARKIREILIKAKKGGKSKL
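Assay system: Luciferase/luciferin detection reagent, cell-free biochemical luciferase assay / Read-out: luciferase activation / Benchmarks: No-ATP low control, compound-free enzyme-plus-ATP high control / Medium: PBS buffer for ATP / Detection: luminescence measurement of luciferase light output / Schedule: 10 min at ambient temperature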
FLuc inh counter: firefly luciferase enzyme inhibitors, primary screen, artefact control for luciferase-based inhibitor screens, biochemical, luminescence, ATPLite; inhibition, % at 10 µM; 10 min; 200,000 compounds, 1.5% hits; AID 1006, 2008;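 active = inhibition above about 50% when tested at 10 µM, limit read from the data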
PPC1 cytotox: cytotoxicity in PPC-1 cells, confirmation, cytotoxicity control for TRAIL apoptosis potentiator project, cell-based, ATP content luminescence; shares compounds with PPC-1+TRAIL kill; PPC-1 viability, ATPlite luminescence, overnight; cytotoxicity, % at 5 µM; 1,200 compounds, 50% hits; AID 1447, 2008;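 active = reconfirmed compounds whose average cytotoxicity reaches 50% or more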
Hits are given with their value; 0 = inactive; - = no result shown.

SMILES	PPC-1+TRAIL kill	TRAIL sens C8	FLuc act counter	FLuc inh counter	PPC1 cytotox
Cc1onc(-c2c(F)cccc2Cl)c1C(=O)ONC(=O)c1ccccc1	0	0	-	-	-
C/C(=N/Nc1ncc(C(F)(F)F)cc1Cl)c1ccncc1	0	0	0	0	-
COc1ccc2[nH]c3nc(SC(C)C)nnc3c2c1	58	63	0	63	56
Nc1ccccc1N1CCOCC1	0	0	0	0	-
COc1cccc(-c2cnc3c(NC=O)cc(-c4ccc(N5CCN(C)CC5)cc4)cn23)c1	-	0	-	-	-
COc1cc(SC)ccc1C(=O)Nc1ccc(Cl)cn1	87.0	90.3	0	94.3	87.3
O=C(Nc1ccc(F)cc1)c1nn(-c2ccccc2)c(=O)cc1Cl	0	0	0	0	0
CC(C)c1ccc(NC(=O)c2csnn2)cc1	0	0	0	68.5	0
Cc1cccc(C)c1-n1nnnc1C(c1ccnc2ccccc12)N(Cc1ccccc1)Cc1ccccc1 (configuration not stated)	-	0	-	-	-
CCOC(=O)C[n+]1c(C)sc2ccc(OC)cc21	0	0	0	0	0
O=C(CN1CCC(NC(=O)c2ccccc2F)CC1)Nc1ccc2c(c1)OCCO2	0	0	0	0	0
O=C(Nc1ccc2c(c1)nc1n2CCSC1)c1ccco1	59.5	72.0	0	86.7	58.5
O=C(NCCCN1CCCC1=O)c1cccc(C(F)(F)F)c1	0	0	0	0	0
CCOc1ccc(-c2ccc(SCC)nn2)cc1	59.6	72.8	0	85.6	56.8
COc1ccc(-c2nc(-c3ccccn3)no2)cc1	92.5	95.6	0	97.5	91.9
C/C(=N\Nc1cccc2cccnc12)c1ccccn1	0	74.7	0	87.1	0
CC1(C(=O)NC2CCCCCCC2)CCC(=O)N1Cc1ccco1 (configuration not stated)	0	0	0	0	-
Cn1c(SCCc2ccc([N+](=O)[O-])cc2)nccc1=O	-	0	-	-	-
COc1cccc(-c2nnn(CC(=O)Nc3cc(OC)c(NC(=O)c4ccco4)cc3OC)n2)c1	0	0	0	0	0
Nc1[nH]nc2nc3ccccc3cc12	0	0	0	0	-
Cc1ccc(C)c(-c2nc3cc(N)ccc3o2)c1	0	0	0	0	-
Cc1ccc(C2C(C#N)=C(N)Oc3cc4c(cc32)OCO4)cc1 (configuration not stated)	0	0	0	0	-
CCC(=O)n1nc(-c2ccc(Cl)cc2)nc1N	0	0	0	0	-
CC(C)N(CCCNC(=O)C1CCN(S(=O)(=O)N2CCOCC2)CC1)Cc1ccccc1	0	0	0	0	-
COc1ccc(C(=O)Nc2ccccc2-c2ccccc2)cc1Cl	0	0	0	0	-
SMILES	PPC-1+TRAIL kill	TRAIL sens C8	FLuc act counter	FLuc inh counter	PPC1 cytotox
Cc1csc(N/N=C/c2ccccn2)n1	0	73	0	92	0
CC(=O)CSc1nnc(-c2ccc3c(c2)OCO3)o1	0	0	0	67	0
O=S1(=O)c2cccc3cccc(c23)N1Cc1ccc(-c2nnco2)cc1	0	0	0	0	0
NNC(=O)CP(=O)(c1ccccc1)c1ccccc1	-	0	-	-	-
CCc1ccccc1N(CC(=O)O)S(C)(=O)=O	0	0	0	0	0
CCOC(=O)c1sc(NC(=O)c2cccs2)cc1C	59.9	0	0	71.1	59.8
Cc1cc(C(=O)N/N=C2\CC(=O)CC(C)(C)C2)c(C)n1-c1ccccc1	0	0	0	0	-
CC1CCC/C(=N\NC(=O)Nc2ccccc2)C1 (configuration not stated)	0	0	0	0	-
Cc1cc(NCc2ccccc2)n2ncc(-c3ccccc3)c2n1	-	0	-	-	-
Cc1cccc(N2C(=S)NC3c4ccccc4OC2(C)C3C(=O)N(C)C)c1 (configuration not stated)	0	0	0	0	0
CC(=O)N1CCN(C(=S)Nc2ccc(SC(F)F)cc2)CC1	0	0	0	0	-
Cc1ccc(-c2cn3c(=O)cc(C)[nH]c3n2)cc1	71	71	0	88	69
CCOc1cc(/C=N/Nc2nn3cnnc3c3ccccc23)ccc1O	56	73	-	-	59
CN(C)S(=O)(=O)c1ccc(C(=O)NCCOc2ccccc2)cc1	0	0	0	0	0
CCCCn1c(N)c(N(CCC)C(=O)C2CCCC2)c(=O)[nH]c1=O	-	0	-	-	-
Cc1nc2cc(-c3ccccc3)sc2c(=O)n1N	65	76	0	89	64
C/C(=N\NC(=O)c1ccccc1O)c1cccs1	58.3	69.6	0	92.1	54.0
CCN(CC)c1ccc(N=Cc2ccc(N(CC)CC)cc2O)cc1	0	0	0	0	0
Cc1cc(C(=O)CN2C(=O)c3ccccc3S2(=O)=O)c(C)n1-c1ccccc1	0	62.5	0	62.9	0
Cc1ccc2sc(NC(=O)CSc3nc(C)cc(C)c3C#N)nc2c1	65.0	69.8	0	0	62.2
O=C(CSc1nnc(-c2ccncc2)n1CC1CCCO1)NCc1ccccc1 (configuration not stated)	0	0	0	0	-
CCC[C@@H](CNC)NC[C@H](Cc1ccccc1)NCCCCc1ccccc1	-	0	-	-	-
CC(=O)c1c(C)[nH]c(C(=O)Nc2ccc(C)cn2)c1C	69.0	73.2	0	87.6	66.5
O=C1CN(C(=O)N[C@@H](Cc2ccccc2)C(=O)N[C@@H](Cc2ccccc2)C(=O)O)c2ccccc2N1	-	0	-	-	-
C=CCc1c(C)nc(-c2ccccc2)nc1N/N=C/c1ccccc1	0	0	0	0	-
SMILES	PPC-1+TRAIL kill	TRAIL sens C8	FLuc act counter	FLuc inh counter	PPC1 cytotox
CC(=NOC(=O)c1ccc(Cl)cc1)c1nccs1	-	0	-	-	-
O=C(/C=C\Nc1ccccc1Br)c1ccc2c(c1)OCO2	93	91	0	97	94
N/C(=N\OCc1ccc([N+](=O)[O-])cc1)c1ccccn1	85.7	-	0	95.8	85.0
Cc1ccc(/C=C/C(=O)C2C(=O)c3ccccc3C2=O)cc1	94.8	85.1	0	97.3	94.1
O=C1CC(N2CCN(c3ccc(F)cc3)CC2)C(=O)N1Cc1ccc(N2CCCC2=O)cc1 (configuration not stated)	0	0	0	0	0
CCN(CC)c1ccc(N=Cc2cc(Br)ccc2O)cc1	0	0	0	0	0
CC(NC(=O)C1CCCN(S(=O)(=O)c2cccs2)C1)c1ccccc1 (configuration not stated)	0	0	0	0	-
CCOC(=O)C1=C(C)N(CCCC(=O)O)C(=O)NC1c1ccc([N+](=O)[O-])cc1 (configuration not stated)	0	0	0	0	0
Cc1ccc(NC(=O)Cc2cn3ccsc3n2)nc1	0	0	0	0	0
Cc1cccc2nc(=S)n(C(=O)c3ccco3)n12	0	54	0	85	0
C/C(=N/O)c1c(O)c(C)c(-c2ccccc2)n(-c2ccccc2)c1=O	0	0	0	0	-
O=C(N/N=C/c1ccc([N+](=O)[O-])cc1)c1[nH]ncc1Br	0	0	0	60	0
Cc1cc(C(=O)COC(=O)CC2Sc3ccccc3NC2=O)c(C)n1-c1ccccc1 (configuration not stated)	0	0	0	0	-
C/C(=N/NC(=O)c1cc(C2CC2)[nH]n1)c1cccs1	60.0	67.0	0	84.5	0
O=C(Nc1ccc2c(c1)OCO2)N1CCN(Cc2ccco2)CC1	76.3	72.7	0	91.5	73.8
CCOC(=O)c1ccc2c(c1)n(CC)c(/C=C/N(C)c1ccccc1)[n+]2CC	0	0	0	0	-

Source: PubChem BioAssay (Sanford-Burnham Center for Chemical Genomics)
